Measured values published in ChEMBL document CHEMBL5724801, “EUbOPEN Chemogenomics Library - Multiplex” (2024).
“And” between values parts separate entries of the source, which are not always exact repeats. Identical values can stand only once.

System: U2OS
Experiment: Multiplex assay against U2OS
Type: toxicity, cell-based
Conditions: human
Outline: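 Compound was added to live cells that had been stained at seeding with Hoechst33342, BioTracker Green Microtubule Cytoskeleton Dye, MitoTracker Red and Annexin V Alexa Fluor 680, and imaging followed on a CQ1 microscope at 37°C and 5% CO2. CellPathfinder machine-learning gating divided cells into Hoechst high-intensity objects or normal cells, normal cells into healthy, pyknosed or fragmented nuclei, and pyknosed cells into mitotic or apoptotic. Tubulin, mitochondrial-mass and membrane-permeability phenotypes are per cents of healthy-nucleus cells.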

[1] = 12 h, 1 µM, compound concentration 1 uM
[2] = 12 h, 10 µM, compound concentration 10 uM
[3] = 24 h, 1 µM, compound concentration 1 uM
[4] = 24 h, 10 µM, compound concentration 10 uM
[5] = 48 h, 1 µM, compound concentration 1 uM
[6] = 48 h, 10 µM, compound concentration 10 uM

CC(=O)Nc1cccc2c1c(Sc1ccc(Cl)cc1)c(C)n2CC(=O)O [AZD1981]
Population Apoptotic (%) [1]: 68% and 83%
Population Fragmented Nuclei (%) [1]: 24% and 16%
Population Healthy Nuclei (%) [1]: 68% and 76%
Population Hoechst High Intensity Objects (%) [1]: 3% and 1%
Population Membrane Permeable-Phenotype (%) [1]: 3% and 6%
Population Mitochondria Different-Phenotype (%) [1]: 0% and 1%
Population Mitotic Cells (%) [1]: 31% and 16%
Population Normal (%) [1]: 96% and 98%
Population Pyknosed Nuclei (%) [1]: 6% and 7%
Population Tubulin-Different-Phenotype (%) [1]: 2% and 3%
Population Apoptotic (%) [2]: 83% and 80%
Population Fragmented Nuclei (%) [2]: 25% and 19%
Population Healthy Nuclei (%) [2]: 66% and 76%
Population Hoechst High Intensity Objects (%) [2]: 2% and 3%
Population Membrane Permeable-Phenotype (%) [2]: 8% and 10%
Population Mitochondria Different-Phenotype (%) [2]: 0% and 3%
Population Mitotic Cells (%) [2]: 16% and 20%
Population Normal (%) [2]: 97% and 96%
Population Pyknosed Nuclei (%) [2]: 7% and 4%
Population Tubulin-Different-Phenotype (%) [2]: 1% and 5%
Total Cell Count [2]: 231 and 122
Population Apoptotic (%) [3]: 91% and 50%
Population Fragmented Nuclei (%) [3]: 25% and 16%
Population Healthy Nuclei (%) [3]: 66% and 82%
Population Hoechst High Intensity Objects (%) [3]: 2% and 0%
Population Membrane Permeable-Phenotype (%) [3]: 5% and 4%
Population Mitochondria Different-Phenotype (%) [3]: 1% and 3%
Population Normal (%) [3]: 97% and 100%
Population Pyknosed Nuclei (%) [3]: 8% and 1%
Population Tubulin-Different-Phenotype (%) [3]: 3% and 0%
Total Cell Count [3]: 289 and 106
Population Apoptotic (%) [4]: 88% and 100%
Population Fragmented Nuclei (%) [4]: 23% and 14%
Population Healthy Nuclei (%) [4]: 66% and 77%
Population Hoechst High Intensity Objects (%) [4]: 0%
Population Membrane Permeable-Phenotype (%) [4]: 6% and 3%
Population Mitochondria Different-Phenotype (%) [4]: 2% and 4%
Population Mitotic Cells (%) [4]: 11% and 0%
Population Normal (%) [4]: 99%
Population Pyknosed Nuclei (%) [4]: 9% and 8%
Population Tubulin-Different-Phenotype (%) [4]: 2% and 0%
Total Cell Count [4]: 266 and 125
Population Apoptotic (%) [5]: 91% and 81%
Population Fragmented Nuclei (%) [5]: 16% and 9%
Population Healthy Nuclei (%) [5]: 74% and 82%
Population Hoechst High Intensity Objects (%) [5]: 1% and 3%
Population Membrane Permeable-Phenotype (%) [5]: 6%
Population Mitochondria Different-Phenotype (%) [5]: 2% and 0%
Population Mitotic Cells (%) [5]: 8% and 18%
Population Normal (%) [5]: 98% and 96%
Population Pyknosed Nuclei (%) [5]: 9% and 7%
Population Tubulin-Different-Phenotype (%) [5]: 4% and 1%
Total Cell Count [5]: 375 and 144
Population Apoptotic (%) [6]: 100% and 85%
Population Fragmented Nuclei (%) [6]: 18% and 14%
Population Healthy Nuclei (%) [6]: 75% and 73%
Population Hoechst High Intensity Objects (%) [6]: 2% and 1%
Population Membrane Permeable-Phenotype (%) [6]: 7%
Population Mitochondria Different-Phenotype (%) [6]: 2% and 4%
Population Mitotic Cells (%) [6]: 0% and 15%
Population Normal (%) [6]: 97% and 98%
Population Pyknosed Nuclei (%) [6]: 5% and 11%
Population Tubulin-Different-Phenotype (%) [6]: 4%
Total Cell Count [6]: 366 and 171

Cc1cc(Nc2ncc(Cl)c(Nc3ccccc3S(=O)(=O)C(C)C)n2)c(OC(C)C)cc1C1CCNCC1 [CERITINIB]
Population Apoptotic (%) [1]: 28.57% and 18.75%
Population Fragmented Nuclei (%) [1]: 3.31% and 3.57%
Population Healthy Nuclei (%) [1]: 78.68% and 58.33%
Population Hoechst High Intensity Objects (%) [1]: 0%
Population Membrane Permeable-Phenotype (%) [1]: 17.76% and 17.35%
Population Mitotic Cells (%) [1]: 71.43% and 81.25%
Population Normal (%) [1]: 100%
Population Pyknosed Nuclei (%) [1]: 18.01% and 38.1%
Population Tubulin-Different-Phenotype (%) [1]: 40.65% and 72.45%
Total Cell Count [1]: 272 and 168
Population Apoptotic (%) [2]: 77.85% and 68.91%
Population Fragmented Nuclei (%) [2]: 0.93% and 0.8%
Population Healthy Nuclei (%) [2]: 3.43% and 4%
Population Hoechst High Intensity Objects (%) [2]: 0%
Population Membrane Permeable-Phenotype (%) [2]: 36.36% and 80%
Population Mitochondria Different-Phenotype (%) [2]: 0%
Population Mitotic Cells (%) [2]: 22.15% and 31.09%
Population Normal (%) [2]: 100%
Population Pyknosed Nuclei (%) [2]: 95.64% and 95.2%
Population Tubulin-Different-Phenotype (%) [2]: 72.73% and 60%
Total Cell Count [2]: 321 and 125
Population Apoptotic (%) [3]: 29.58% and 27.12%
Population Fragmented Nuclei (%) [3]: 2.58% and 2.73%
Population Healthy Nuclei (%) [3]: 77.08% and 65.03%
Population Hoechst High Intensity Objects (%) [3]: 0.29% and 0%
Population Membrane Permeable-Phenotype (%) [3]: 4.09% and 6.72%
Population Mitotic Cells (%) [3]: 70.42% and 72.88%
Population Normal (%) [3]: 99.71% and 100%
Population Pyknosed Nuclei (%) [3]: 20.34% and 32.24%
Population Tubulin-Different-Phenotype (%) [3]: 29% and 47.06%
Total Cell Count [3]: 350 and 183
Population Apoptotic (%) [4]: 83.51% and 81.55%
Population Fragmented Nuclei (%) [4]: 1.89% and 2.42%
Population Healthy Nuclei (%) [4]: 6.6% and 14.52%
Population Hoechst High Intensity Objects (%) [4]: 0%
Population Membrane Permeable-Phenotype (%) [4]: 23.81% and 50%
Population Mitochondria Different-Phenotype (%) [4]: 9.52% and 5.56%
Population Mitotic Cells (%) [4]: 16.49% and 18.45%
Population Normal (%) [4]: 100%
Population Pyknosed Nuclei (%) [4]: 91.51% and 83.06%
Population Tubulin-Different-Phenotype (%) [4]: 71.43% and 33.33%
Total Cell Count [4]: 318 and 124
Population Apoptotic (%) [5]: 50% and 61.97%
Population Fragmented Nuclei (%) [5]: 3.8% and 3.81%
Population Healthy Nuclei (%) [5]: 77.4% and 62.38%
Population Hoechst High Intensity Objects (%) [5]: 0.2% and 0%
Population Membrane Permeable-Phenotype (%) [5]: 1.55% and 4.58%
Population Mitotic Cells (%) [5]: 50% and 38.03%
Population Normal (%) [5]: 99.8% and 100%
Population Pyknosed Nuclei (%) [5]: 18.8% and 33.81%
Total Cell Count [5]: 501 and 210
Population Apoptotic (%) [6]: 89.1% and 93.88%
Population Fragmented Nuclei (%) [6]: 2.94% and 5.04%
Population Healthy Nuclei (%) [6]: 46.08% and 53.78%
Population Hoechst High Intensity Objects (%) [6]: 0%
Population Mitochondria Different-Phenotype (%) [6]: 7.09% and 10.94%
Population Mitotic Cells (%) [6]: 10.9% and 6.12%
Population Normal (%) [6]: 100%
Population Pyknosed Nuclei (%) [6]: 50.98% and 41.18%
Population Tubulin-Different-Phenotype (%) [6]: 46.1% and 31.25%
Total Cell Count [6]: 306 and 119

CN1C[C@H](C(=O)N[C@]2(C)O[C@@]3(O)[C@@H]4CCCN4C(=O)[C@H](Cc4ccccc4)N3C2=O)C[C@@H]2c3cccc4[nH]cc(c34)C[C@H]21.CS(=O)(=O)O [DIHYDROERGOTAMINE MESYLATE]
Population Apoptotic (%) [1]: 82% and 84%
Population Fragmented Nuclei (%) [1]: 24% and 23%
Population Healthy Nuclei (%) [1]: 65% and 63%
Population Hoechst High Intensity Objects (%) [1]: 1%
Population Membrane Permeable-Phenotype (%) [1]: 6% and 14%
Population Mitochondria Different-Phenotype (%) [1]: 2% and 1%
Population Mitotic Cells (%) [1]: 17% and 15%
Population Normal (%) [1]: 98%
Population Pyknosed Nuclei (%) [1]: 10% and 13%
Population Tubulin-Different-Phenotype (%) [1]: 2% and 7%
Total Cell Count [1]: 233 and 101
Population Apoptotic (%) [2]: 71% and 100%
Population Fragmented Nuclei (%) [2]: 19%
Population Healthy Nuclei (%) [2]: 73% and 77%
Population Hoechst High Intensity Objects (%) [2]: 2% and 1%
Population Membrane Permeable-Phenotype (%) [2]: 5%
Population Mitochondria Different-Phenotype (%) [2]: 1% and 0%
Population Normal (%) [2]: 97% and 98%
Population Pyknosed Nuclei (%) [2]: 7% and 2%
Population Tubulin-Different-Phenotype (%) [2]: 3% and 0%
Total Cell Count [2]: 298 and 144
Population Apoptotic (%) [3]: 89% and 100%
Population Fragmented Nuclei (%) [3]: 23% and 21%
Population Healthy Nuclei (%) [3]: 67% and 65%
Population Hoechst High Intensity Objects (%) [3]: 0% and 1%
Population Membrane Permeable-Phenotype (%) [3]: 2% and 8%
Population Mitochondria Different-Phenotype (%) [3]: 0% and 2%
Population Mitotic Cells (%) [3]: 10% and 0%
Population Normal (%) [3]: 99% and 98%
Population Pyknosed Nuclei (%) [3]: 9% and 13%
Population Tubulin-Different-Phenotype (%) [3]: 2% and 4%
Total Cell Count [3]: 307 and 132
Population Apoptotic (%) [4]: 88% and 92%
Population Fragmented Nuclei (%) [4]: 18% and 16%
Population Healthy Nuclei (%) [4]: 73% and 75%
Population Hoechst High Intensity Objects (%) [4]: 1%
Population Membrane Permeable-Phenotype (%) [4]: 4%
Population Mitochondria Different-Phenotype (%) [4]: 2%
Population Mitotic Cells (%) [4]: 11% and 7%
Population Normal (%) [4]: 98%
Population Pyknosed Nuclei (%) [4]: 8%
Population Tubulin-Different-Phenotype (%) [4]: 2% and 1%
Total Cell Count [4]: 337 and 163
Population Apoptotic (%) [5]: 80% and 90%
Population Fragmented Nuclei (%) [5]: 14% and 11%
Population Healthy Nuclei (%) [5]: 78% and 76%
Population Hoechst High Intensity Objects (%) [5]: 2% and 1%
Population Membrane Permeable-Phenotype (%) [5]: 2% and 6%
Population Mitochondria Different-Phenotype (%) [5]: 2%
Population Mitotic Cells (%) [5]: 19% and 10%
Population Normal (%) [5]: 97% and 98%
Population Pyknosed Nuclei (%) [5]: 7% and 11%
Population Tubulin-Different-Phenotype (%) [5]: 1% and 4%
Total Cell Count [5]: 427 and 173
Population Apoptotic (%) [6]: 95% and 100%
Population Fragmented Nuclei (%) [6]: 14% and 19%
Population Healthy Nuclei (%) [6]: 75% and 72%
Population Hoechst High Intensity Objects (%) [6]: 3%
Population Membrane Permeable-Phenotype (%) [6]: 7% and 3%
Population Mitochondria Different-Phenotype (%) [6]: 3% and 1%
Population Mitotic Cells (%) [6]: 4% and 0%
Population Normal (%) [6]: 96%
Population Pyknosed Nuclei (%) [6]: 9% and 8%
Population Tubulin-Different-Phenotype (%) [6]: 3% and 2%
Total Cell Count [6]: 452 and 217
